Measured values: ChEMBL document CHEMBL1287651, “Synthesis and in vitro antibacterial activity of fluoroquinolone derivatives containing 3-(N'-alkoxycarbamimidoyl)-4-(alkoxyimino) pyrrolidines” (2010)
In brackets after ≈: the same amount, converted by molar mass.

How the values were obtained:
Format in all cases: functional
Staphylococcus aureus [1] = test: Antibacterial activity against Staphylococcus aureus ATCC […] after 18 to 24 hrs by twofold serial dilution method
Method in brief: (§1)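 MIC determined by the standard twofold serial dilution method on agar media, screening against Gram-positive and Gram-negative strains. Levofloxacin and gemifloxacin were run alongside as reference drugs.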

Staphylococcus aureus [2] = test: Antibacterial activity against methicillin-resistant Staphylococcus aureus 08-1 after 18 to 24 hrs by twofold serial dilution method
Method in brief: (§2)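 Standard twofold serial agar dilution method on agar media for MIC determination. Screened against representative Gram-positive and Gram-negative strains. Levofloxacin and GMFX served as control drugs.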

Staphylococcus aureus [3] = test: Antibacterial activity against methicillin-sensitive Staphylococcus aureus 08-2 after 18 to 24 hrs by twofold serial dilution method; method in brief: as §2
[4] = test system: Staphylococcus epidermidis; test: Antibacterial activity against methicillin-resistant Staphylococcus epidermidis 09-2 after 18 to 24 hrs by twofold serial dilution method; method in brief: as §2
[5] = test system: Staphylococcus epidermidis; test: Antibacterial activity against methicillin-resistant Staphylococcus epidermidis 09-3 after 18 to 24 hrs by twofold serial dilution method; method in brief: as §2
[6] = test system: Staphylococcus epidermidis; test: Antibacterial activity against methicillin-resistant Staphylococcus epidermidis 09-4 after 18 to 24 hrs by twofold serial dilution method; method in brief: as §2
[7] = test system: Staphylococcus epidermidis; test: Antibacterial activity against methicillin-sensitive Staphylococcus epidermidis 09-3 after 18 to 24 hrs by twofold serial dilution method; method in brief: as §2
[8] = test system: Staphylococcus epidermidis; test: Antibacterial activity against methicillin-sensitive Staphylococcus epidermidis 09-6 after 18 to 24 hrs by twofold serial dilution method; method in brief: as §2
Streptococcus pneumoniae [9] = test: Antibacterial activity against Streptococcus pneumoniae 08-2 after 18 to 24 hrs by twofold serial dilution method; method in brief: as §1
Streptococcus pneumoniae [10] = test: Antibacterial activity against Streptococcus pneumoniae 08-4 after 18 to 24 hrs by twofold serial dilution method; method in brief: as §1
Enterococcus faecium [11] = test: Antibacterial activity against Enterococcus faecium 08-2 after 18 to 24 hrs by twofold serial dilution method; method in brief: as §1
Enterococcus faecium [12] = test: Antibacterial activity against Enterococcus faecium 08-7 after 18 to 24 hrs by twofold serial dilution method; method in brief: as §1
Enterococcus faecalis [13] = test: Antibacterial activity against Enterococcus faecalis 08-10 after 18 to 24 hrs by twofold serial dilution method; method in brief: as §1
Enterococcus faecalis [14] = test: Antibacterial activity against Enterococcus faecalis 08-12 after 18 to 24 hrs by twofold serial dilution method; method in brief: as §1
Escherichia coli [15] = test: Antibacterial activity against Escherichia coli ATCC 25922 after 18 to 24 hrs by twofold serial dilution method; method in brief: as §1
Escherichia coli [16] = test: Antibacterial activity against Escherichia coli 08-21 after 18 to 24 hrs by twofold serial dilution method; method in brief: as §1
Escherichia coli [17] = test: Antibacterial activity against Escherichia coli 08-22 after 18 to 24 hrs by twofold serial dilution method; method in brief: as §1
Klebsiella pneumoniae [18] = test: Antibacterial activity against Klebsiella pneumoniae 09-21 after 18 to 24 hrs by twofold serial dilution method; method in brief: as §1
Klebsiella pneumoniae [19] = test: Antibacterial activity against Klebsiella pneumoniae 09-22 after 18 to 24 hrs by twofold serial dilution method; method in brief: as §1
Klebsiella pneumoniae [20] = test: Antibacterial activity against Klebsiella pneumoniae 09-23 after 18 to 24 hrs by twofold serial dilution method; method in brief: as §1
Pseudomonas aeruginosa [21] = test: Antibacterial activity against Pseudomonas aeruginosa ATCC 27853 after 18 to 24 hrs by twofold serial dilution method; method in brief: as §1
Pseudomonas aeruginosa [22] = test: Antibacterial activity against Pseudomonas aeruginosa 09-32 after 18 to 24 hrs by twofold serial dilution method; method in brief: as §1
Pseudomonas aeruginosa [23] = test: Antibacterial activity against Pseudomonas aeruginosa 09-33 after 18 to 24 hrs by twofold serial dilution method; method in brief: as §1
Pseudomonas aeruginosa [24] = test: Antibacterial activity against Pseudomonas aeruginosa 09-34 after 18 to 24 hrs by twofold serial dilution method; method in brief: as §1
Pseudomonas aeruginosa [25] = test: Antibacterial activity against Pseudomonas aeruginosa 09-35 after 18 to 24 hrs by twofold serial dilution method; method in brief: as §1

| Compound | MIC (Staphylococcus aureus [1]) [µg/mL] | MIC (Staphylococcus aureus [2]) [µg/mL] | MIC (Staphylococcus aureus [3]) [µg/mL] | MIC [4] [µg/mL] | MIC [5] [µg/mL] | MIC [6] [µg/mL] | MIC [7] [µg/mL] | MIC [8] [µg/mL] | MIC (Streptococcus pneumoniae [9]) [µg/mL] | MIC (Streptococcus pneumoniae [10]) [µg/mL] | MIC (Enterococcus faecium [11]) [µg/mL] | MIC (Enterococcus faecium [12]) [µg/mL] | MIC (Enterococcus faecalis [13]) [µg/mL] | MIC (Enterococcus faecalis [14]) [µg/mL] | MIC (Escherichia coli [15]) [µg/mL] | MIC (Escherichia coli [16]) [µg/mL] | MIC (Escherichia coli [17]) [µg/mL] | MIC (Klebsiella pneumoniae [18]) [µg/mL] | MIC (Klebsiella pneumoniae [19]) [µg/mL] | MIC (Klebsiella pneumoniae [20]) [µg/mL] | further results |
| --- | --- | --- | --- | --- | --- | --- | --- | --- | --- | --- | --- | --- | --- | --- | --- | --- | --- | --- | --- | --- | --- |
| CCO/N=C1\CN(c2c(F)cc3c(=O)c(C(=O)O)cn4c3c2OC[C@@H]4C)CC1/C(N)=N\O (stereo not given in full) | 0.25 (≈ 0.559 µM) | 0.25 (≈ 0.559 µM) | 0.25 (≈ 0.559 µM) | 0.5 (≈ 1.12 µM) | 0.25 (≈ 0.559 µM) | 0.5 (≈ 1.12 µM) | 0.25 (≈ 0.559 µM) | 0.25 (≈ 0.559 µM) | > 128 | 16 (≈ 35.8 µM) | > 128 | > 128 | > 128 | > 128 | > 128 | > 128 | > 128 | > 128 | 16 (≈ 35.8 µM) | > 128 | MIC (Pseudomonas aeruginosa [21]): 32 µg/mL (≈ 71.5 µM); MIC (Pseudomonas aeruginosa [22]): 64 µg/mL (≈ 143 µM); MIC (Pseudomonas aeruginosa [23]): > 128 µg/mL; MIC (Pseudomonas aeruginosa [24]): > 128 µg/mL; MIC (Pseudomonas aeruginosa [25]): 64 µg/mL (≈ 143 µM) |
| CO/N=C1\CN(c2nc3c(cc2F)c(=O)c(C(=O)O)cn3C2CC2)CC1/C(N)=N\OC (stereo not given) | 0.25 (≈ 0.578 µM) | 0.25 (≈ 0.578 µM) | 1 (≈ 2.31 µM) | 1 (≈ 2.31 µM) | 0.25 (≈ 0.578 µM) | 0.25 (≈ 0.578 µM) | 0.25 (≈ 0.578 µM) | 0.25 (≈ 0.578 µM) | > 128 | 1 (≈ 2.31 µM) | > 128 | > 128 | > 128 | > 128 | 128 (≈ 296 µM) | > 128 | > 128 | > 128 | 1 (≈ 2.31 µM) | > 128 | MIC (Pseudomonas aeruginosa [21]): 64 µg/mL (≈ 148 µM); MIC (Pseudomonas aeruginosa [22]): 128 µg/mL (≈ 296 µM); MIC (Pseudomonas aeruginosa [23]): > 128 µg/mL; MIC (Pseudomonas aeruginosa [24]): > 128 µg/mL; MIC (Pseudomonas aeruginosa [25]): 64 µg/mL (≈ 148 µM) |
| CCO/N=C1\CN(c2c(F)cc3c(=O)c(C(=O)O)cn(CCF)c3c2F)CC1/C(N)=N\OC (stereo not given) | 2 (≈ 4.26 µM) | 4 (≈ 8.52 µM) | > 128 | > 128 | 0.25 (≈ 0.533 µM) | 0.125 (≈ 0.266 µM) | 0.25 (≈ 0.533 µM) | 0.25 (≈ 0.533 µM) | > 128 | > 128 | > 128 | > 128 | > 128 | > 128 | > 128 | > 128 | > 128 | > 128 | > 128 | > 128 | MIC (Pseudomonas aeruginosa [21]): > 128 µg/mL; MIC (Pseudomonas aeruginosa [22]): > 128 µg/mL; MIC (Pseudomonas aeruginosa [23]): > 128 µg/mL; MIC (Pseudomonas aeruginosa [24]): > 128 µg/mL; MIC (Pseudomonas aeruginosa [25]): > 128 µg/mL |
| CCO/N=C1\CN(c2c(F)cc3c(=O)c(C(=O)O)cn(C4CC4)c3c2OC(F)F)CC1/C(N)=N\OCC (stereo not given) | 1 (≈ 1.9 µM) | 2 (≈ 3.81 µM) | 64 (≈ 122 µM) | 64 (≈ 122 µM) | 64 (≈ 122 µM) | > 128 | > 128 | > 128 | > 128 | > 128 | > 128 | > 128 | > 128 | 64 (≈ 122 µM) | 128 (≈ 244 µM) | > 128 | > 128 | > 128 | 64 (≈ 122 µM) | > 128 | MIC (Pseudomonas aeruginosa [21]): 128 µg/mL (≈ 244 µM); MIC (Pseudomonas aeruginosa [22]): > 128 µg/mL; MIC (Pseudomonas aeruginosa [23]): > 128 µg/mL; MIC (Pseudomonas aeruginosa [24]): > 128 µg/mL; MIC (Pseudomonas aeruginosa [25]): > 128 µg/mL |
